From PMC2837366 (Molecular cancer therapeutics, 2010)

Assays:
PH domain of PDPK1 = molecular target: T1, PH domain of PDPK1 (Homo sapiens, UniProt O15530); assay: SPR competitive binding assay, displacement from PtdIns; settings: for binding to the PH domain of PDKP1: at concentrations up to 50 µM
T1 sequence (O15530 459-550 limits assumed): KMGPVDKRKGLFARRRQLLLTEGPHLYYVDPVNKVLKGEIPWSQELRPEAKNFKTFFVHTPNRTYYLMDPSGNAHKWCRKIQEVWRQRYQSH
Method in brief: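 Binding was measured by SPR on a Biacore 2000 with streptavidin chips carrying biotin-labelled PtdIns(3,4,5)P₃ liposomes. Expressed recombinant human PDPK1 PH domain was competed with increasing test compound concentrations. Ki was the concentration displacing 50% of the PH domain bound to the liposomes without drug. Values are means of 4 determinations.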

PH domain of Akt2 = molecular target: T2, PH domain of Akt2 (Homo sapiens, UniProt P31751); assay: SPR competitive binding assay, displacement from PtdIns
T2 sequence (P31751 5-108 limits assumed): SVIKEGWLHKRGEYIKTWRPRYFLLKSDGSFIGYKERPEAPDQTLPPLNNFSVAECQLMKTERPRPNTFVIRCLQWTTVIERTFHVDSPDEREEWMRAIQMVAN

[1] = test system: BxPC-3 pancreatic, MCF-7 breast or A-549 NSCL cancer xenografts; assay: Antitumor activity, effect of the carbon chain length; type: in vivo, mouse; settings: 200 mg/kg oral gavage twice a day for 10 days; BxPC-3, MCF-7, A-549 xenografts
Method in brief: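 Female scid mice received about 10⁷ log-phase cells in 0.2 ml PBS subcutaneously in the flank. MCF-7 cells were given in Matrigel, with a 60-day 17-β-estradiol pellet implanted the day before. Mice were stratified into groups of 8 with similar mean tumor volumes. Test compound was given orally in 0.1 ml sesame seed oil; controls received vehicle. Calipers were read twice weekly, with volume = d_short² × d_long ÷ 2. Growth rate over the dosing period was compared with control by Student's t-test. T/C is the treated growth rate as a percent of control.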

[2] = test system: PtdIns-3-K/PDPK1/Akt signaling in PC-3 prostate cells; assay: Reverse phase protein array in PC-3 cells; type: cell-based, human; settings: 0.1 µM, 16 hours, RPPA
Method in brief: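 PC-3 cells were held in serum-free medium for 8 hr. They were then exposed for 16 hr to test compound at 0.1–10 µM, to wortmannin, or to DMSO vehicle. Lysate protein was analysed by quantitative reverse phase protein array with 74 validated PtdIns-3-K/Akt/PDPK1 pathway antibodies. Values are means of 3 determinations, expressed relative to DMSO control.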

[3] = SPR displacement assay, in words

Structure (SMILES): CCCCCCCCCCCCCCc1ccc(S(=O)(=O)Nc2nncs2)cc1 [C-14]
- binding to the PH domain of PDPK1 (PH domain of PDPK1; [3]): showed binding
- binding to the PH domain of Akt (PH domain of Akt2; [3]): lower, although still appreciable, binding

Structure (SMILES): CCCCCCc1ccc(S(=O)(=O)Nc2nncs2)cc1 [C-6]
- antitumor activity (tumor growth rate) [1]: very little activity

Structure (SMILES): CCCCCCCCc1ccc(S(=O)(=O)Nc2nncs2)cc1 [C-8]
- antitumor activity (tumor growth rate) [1]: less activity

Structure (SMILES): CN1N=C(N)c2cn([C@@H]3O[C@H](COP(=O)(O)O)[C@@H](O)[C@H]3O)c3ncnc1c23 [triciribine]
- binding to the PH domain of PDKP1 (PH domain of PDPK1): None of these compounds bound
- binding to the PH domain of Akt (PH domain of Akt2; at concentrations up to 50 µM): None of these compounds bound

Structure (SMILES): COC[C@H]1OC(=O)c2coc3c2[C@@]1(C)C1=C(C3=O)[C@@H]2CCC(=O)[C@@]2(C)C[C@H]1OC(C)=O [wortmannin, reference compound]
- phospho-Ser241-PDPK1 [2]: reduction
- phospho-Ser473-Akt [2]: completely inhibited
- phospho-Ser657-protein kinase C (PKC) [2]: decreased
- phospho-Thr308-Akt [2]: reduction
- total SGK1 [2]: decreased

Structure (SMILES): CCCCc1ccc(S(=O)(=O)Nc2nncs2)cc1 [C-4]
- antitumor activity (tumor growth rate) [1]: very little activity

Structure (SMILES): CCCCCCCCCCCCCCCCc1ccc(S(=O)(=O)Nc2nncs2)cc1 [C-16]
- binding to the PH domain of Akt (PH domain of Akt2; [3]): lower, although still appreciable, binding

Structure (SMILES): CCCCCCCCCCCCCCCCCCOCC(COP(=O)([O-])OCC[N+](C)(C)C)OC (stereo not shown) [edelfosine]
- binding to the PH domain of PDKP1 (PH domain of PDPK1): None of these compounds bound
- binding to the PH domain of Akt (PH domain of Akt2; at concentrations up to 50 µM): None of these compounds bound

Structure (SMILES): CCCCCCCCCCCCCCCCCCc1ccc(S(=O)(=O)Nc2nncs2)cc1 [C-18]
- binding to the PH domain of Akt (PH domain of Akt2; [3]): lower, although still appreciable, binding

Structure (SMILES): CCCCCCCCCCCCCCCCCCOP(=O)([O-])OC1CC[N+](C)(C)CC1 [perifosine]
- binding to the PH domain of PDKP1 (PH domain of PDPK1): None of these compounds bound
- binding to the PH domain of Akt (PH domain of Akt2; at concentrations up to 50 µM): None of these compounds bound

Structure (SMILES): NC1(c2ccc(-c3nc4ccn5c(=O)[nH]nc5c4cc3-c3ccccc3)cc2)CCC1 [MK-2206]
- binding to the PH domain of Akt (PH domain of Akt2; [3]): bound very weakly
